PfG6PD inh: PfG6PD (Plasmodium falciparum) enzyme inhibition. 350,000 tested, 0.78% active. inhibition, % at 20 µM. PfGluPho enzyme, NADPH resazurin-diaphorase fluorescence;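 active = inhibition reaching at least a set limit at 20 µM in the primary screen, cut at about 59% in these data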;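 note: 0% = DMSO wells with substrate and 100% = DMSO wells lacking glucose-6-phosphate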
HKDC1 inh: blocks human hexokinase HKDC1 activity | Q2TB90 | recombinant HKDC1, G6PDH/diaphorase resazurin coupled fluorescence | inhibition, % at 20 µM | 340,000 tested, 0.16% active | AID 493160;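 active = inhibition above about 35% when tested at 20 µM, limit read from the data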;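 note: plate controls were DMSO wells with enzyme for no effect and DMSO wells lacking enzyme for full effect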
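Assay system: recombinant HKDC1 hexokinase; detection: coupled resazurin fluorescence, excitation 525 nm, emission 613 nm; benchmarks: DMSO-plus-enzyme-mix negative control, buffer-substituted positive control; compound dosing: single 20 µM dose; schedule: 90 min at room temperature in dark; also added: glucose plus 1 mM ATP as hexokinase substrates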
aDG glyco up: increases alpha dystroglycan glycosylation; Pro5-aDG cells, alpha-DG glycosylation AlphaScreen (IIH6); 0% Pro5, 100% B10-LARGE cell signal; activation, % at 10 µM; 360,000 tested, 0.22% active;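 active = activation of at least 8% versus controls, or a plate z-score of at least 8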;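 note: Pro5 are CHO cells carrying HIG-tagged alpha-DG that lacks glycosylation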
Cardio protect: protects H9c2 cardiomyocytes from peroxide injury | H2O2 injury protection, ATPLite, 2 h | protection from H2O2 cell death, % at 20 µM | 360,000 tested, 0.63% active | AID 588492;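 active = compounds giving at least 50% protection of heart cells from peroxide-induced death in the single-dose screen, raw or plate-pattern-corrected value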;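 note: 0% = DMSO wells with peroxide and 100% = DMSO wells without peroxide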
B2AR ag: human beta-2 adrenergic receptor agonism by FAP. 340,000 tested, 0.43% active. AID 504454. Am2.2-beta2AR cells, FAP receptor internalization, flow cytometry. response, % (concentration not given with the values);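 active = response above a set limit, near 3 SD of response in nonfluorescent compounds, cut at about 42% in these data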
UCH37 inh: blocks the human deubiquitinase UCH37; purified proteasome/UCH37, Ub-AMC cleavage fluorescence; inhibition, % (no concentration beside the values); 330,000 tested, 0.33% active;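 active = mean inhibition over replicate wells above about 20%, limit read from the data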;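 note: 0% = compound-free wells with enzyme and 100% = wells lacking proteasome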
Target sequence (Q9Y5K5 whole entry, looked up): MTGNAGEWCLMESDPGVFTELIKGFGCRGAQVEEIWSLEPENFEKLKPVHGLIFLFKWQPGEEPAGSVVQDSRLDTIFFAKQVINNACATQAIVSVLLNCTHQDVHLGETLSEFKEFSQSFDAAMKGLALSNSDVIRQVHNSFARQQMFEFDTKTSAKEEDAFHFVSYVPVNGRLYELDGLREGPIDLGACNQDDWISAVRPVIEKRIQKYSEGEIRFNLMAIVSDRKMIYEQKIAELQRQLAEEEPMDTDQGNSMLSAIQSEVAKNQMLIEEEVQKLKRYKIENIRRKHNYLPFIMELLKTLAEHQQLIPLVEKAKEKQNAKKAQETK
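Assay system: Proteasome-bound UCH37. Buffer or medium: pH 7.4 Tris-HCl (50 mM) with ovalbumin, ATP-MgCl2, DTT. Incubation: 30 min preincubation with enzyme, 25 min cleavage at room temperature. Measured by: fluorescence, ex 355 nm, em 460 nm. Read-out basis: percent inhibition. Control set: wells without proteasome as full block, compound-free enzyme plus substrate as uninhibited.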
PfG6PD confirm: confirmation of Plasmodium falciparum G6PD inhibitors; shares compounds with PfG6PD inh; recombinant PfGluPho, NADPH-diaphorase-resazurin fluorescence; inhibition, % at 20 µM; 2,400 tested, 34% active; AID 504753;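 active = inhibition of at least 50% at 20 µM in any single replicate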;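 note: 0% = DMSO with substrate and 100% = DMSO lacking glucose-6-phosphate substrate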
Diaphorase 10uM: counter-screen for P. falciparum G6PD inhibitors: diaphorase inhibitors, oxidizers; shares compounds with PfG6PD inh; diaphorase-coupled resazurin reduction, fluorescence, NADPH 10 uM; inhibition, % at 20 µM; 820 tested, 39% active;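 active = average inhibition reaching 50% or more with the compound at 20 µM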;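 note: resorufin red fluorescence formed as diaphorase reduces resazurin using NADPH; 0% = DMSO with enzyme and 100% = DMSO without enzyme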
Diaphorase 30uM: diaphorase inhibition or oxidation at 30 uM NADPH; Diaphorase/resazurin coupled assay, resorufin fluorescence; 820 tested, 29% active; inhibition, % at 20 µM; shares compounds with PfG6PD inh;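 active = inhibition averaging 50% or more, tested at 20 µM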;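 note: 0% = DMSO with enzyme and 100% = DMSO wells lacking diaphorase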
The depositor's hits bear a star; x = no result shown. Only some compounds are listed: those with a hit (about 2.1% of all), similar ones and a draw of the others.

SMILES	PfG6PD inh	HKDC1 inh	aDG glyco up	Cardio protect	B2AR ag	UCH37 inh	PfG6PD confirm	others
O=[N+]([O-])c1cc(Br)cc(C=Nn2cnnc2)c1O	x	x	x	x	x	15	x
CC(=O)c1sc(NC(=O)c2cnc(Cl)c(Cl)c2)nc1C	62*	0	0	-12	10	12	42
CCc1ccn2cc(-c3ccc4c(c3)OCO4)nc2c1	65*	0	0	-19	3	-172	23
Cc1ccc(Cc2c(-c3ccc(Cl)cc3)nc3ccc(Cl)cn23)cc1	86*	x	0	-15	x	x	0
O=S(=O)(Cc1ccccc1)N(O)c1ccccc1	86*	0	0	8	77*	3	84*	Diaphorase 10uM=74*;Diaphorase 30uM=53*
S=C(c1ccc(Br)cc1)N1CCN(Cc2ccccc2)CC1	60*	-4	0	-10	-3	5	47
CCOc1cc(C(=O)NN=C(C)Cc2ccc(OC)cc2)cc(OCC)c1OCC	x	x	x	x	x	3	x
COc1cccc(C(=O)N=c2sc3c(C)ccc(OC)c3n2C)c1	14	-5	0	-4	-10	-50	x
CC(=NOCC(=O)NN=Cc1ccc(C)cc1O)c1cccs1	x	x	x	x	x	-5	x
CC(C)(C)NNC(=S)Nc1cccc(C(F)(F)F)c1	8	4	0	0	-7	3	x
COc1cc(C=Nn2c(C)nc3ccccc3c2=O)cc(OC)c1O	x	x	x	x	x	7	x
COc1cccc(C(=O)Nc2nnc(S(=O)(=O)N(C)Cc3ccc(F)cc3)s2)c1	80*	0	0	-5	11	3	48
O=C(C[n+]1ccccc1)NN=Cc1ccc(C(=O)O)cc1	x	x	x	x	x	1	x
Cc1ccccc1OCC(=O)N/N=C/c1cn(C)c2ccccc12	64*	4	0	-3	10	x	24
O=c1ccn(-c2cccc(C(F)(F)F)c2)nc1-c1ccn(-c2ccccc2F)n1	104*	-1	0	24	-8	2	102*	Diaphorase 10uM=97*;Diaphorase 30uM=78*
COc1ccc(S(=O)(=O)NN=Cc2ccc([N+](=O)[O-])o2)c(OC)c1	x	x	x	x	x	1	x
CCC(=O)N1c2ccc(S(=O)(=O)N3CCN(CC)CC3)cc2CC1C (stereo not drawn)	-8	-7	0	3	4	0	x
CCNc1cc2c(cc1O)CCC1C2CCC2(C)C(O)CCC12 (stereo not drawn)	80*	2	0	48	-34	x	50*	Diaphorase 10uM=-7;Diaphorase 30uM=-8
CCOC(=O)c1ccccc1NS(=O)(=O)c1ccccc1	79*	-1	0	2	11	4	60*	Diaphorase 10uM=58*;Diaphorase 30uM=54*
CC(C)Sc1nc2c(c(=O)[nH]c(=O)n2C)n1CC(O)COc1ccccc1 (stereo not drawn)	-1	12	0	2	20	4	x
CCCC=NNC(=O)c1[nH]c2c([N+](=O)[O-])cccc2c1C	x	x	x	x	x	2	x
CC(=NNC(=S)Nc1cccc(C)c1)c1ccco1	x	x	x	x	x	6	x
Cc1cc(C)n(Cc2ccc(Cl)cc2Cl)c(=O)c1S(=O)(=O)c1ccccc1	71*	6	1	-22	10	-1	21
CC1(c2ccc([N+](=O)[O-])cc2)Nc2ccccc2S1 (stereo not drawn)	72*	5	0	0	-2	4	-2
COc1ccc(-c2nnc3ccc(SCC(=O)Nc4nccs4)nn23)cc1OC	9	-4	0	9	-14	0	x
SMILES	PfG6PD inh	HKDC1 inh	aDG glyco up	Cardio protect	B2AR ag	UCH37 inh	PfG6PD confirm	others
COc1ccc(C(C)=NNC(=O)c2nc(C)cc(C)n2)cc1	x	x	x	x	x	4	x
Cc1ccc2[nH]c(O)c(N=NC(=O)C(C)n3cnc4ccccc4c3=O)c2c1 (stereo not drawn)	68*	10	0	1	-1	7	50*	Diaphorase 10uM=68*;Diaphorase 30uM=55*
CC1=NN(C(=O)c2ccc(Cn3nc(C)c([N+](=O)[O-])c3C)o2)C(O)(C(F)(F)F)C1 (stereo not drawn)	-6	-11	0	11	2	2	x
CCOCCCn1c(=NC(=O)c2cccnc2)c(C(=O)OCC)cc2c(=O)n3ccccc3nc21	12	-6	0	34	-5	-202	x
COc1ccccc1/C=N/NC(=O)CSc1cc(C)nc2ccccc12	83*	-1	0	-10	-10	x	68*	Diaphorase 10uM=69*;Diaphorase 30uM=53*
COc1ccc(C=NN2CCOCC2)cc1Cn1cc([N+](=O)[O-])cn1	x	x	x	x	x	2	x
O=C(CCc1ccc(O)c(O)c1)N/N=C/c1cc2c(cc1[N+](=O)[O-])OCO2	68*	17	0	26	0	x	65*	Diaphorase 10uM=33;Diaphorase 30uM=17
CCCOc1ccc(C=NNc2cc(N3CCOCC3)ncn2)c(O)c1	x	x	x	x	x	-1	x
CC(=O)NCc1ccc(S(=O)(=O)NN=Cc2ccc(Br)cc2)cc1	x	x	x	x	x	2	x
O=C(/C=C1\C(=O)Nc2ccccc21)/C=C1\C(=O)Nc2ccccc21	81*	13	0	-14	22	3	41
COc1cccc(-c2c(C(=O)N/N=C/c3ccc(C)s3)nnn2-c2nonc2N)c1	98*	1	0	4	4	x	50*	Diaphorase 10uM=65*;Diaphorase 30uM=42
COc1ccc(C=NNC(=O)c2ccccc2)cc1COc1ccccc1	x	x	x	x	x	3	x
COc1ccc(NCC(=O)N/N=C/C2CCCCC2)cc1	69*	16	0	0	-3	x	13
CCOC(=O)C1(Cc2ccccc2Cl)CCN(Cc2csc(C(C)=O)c2)CC1	63*	-9	0	-2	-5	5	25
Nc1c(C(=O)Nc2ccc(F)cc2)sc(=S)n1-c1ccccc1F	99*	-10	0	-2	-3	3	56*	Diaphorase 10uM=13;Diaphorase 30uM=7
O=C1CC(N2CCN(c3ccc(O)cc3)CC2)C(=O)N1Cc1cccs1 (stereo not drawn)	67*	-2	0	17	1	1	19
CC(=O)Nc1ccc(C=NNC(=S)NC(C)C)cc1	x	x	x	x	x	15	x
CC(=O)Nc1ccc(NC(=O)COC(=O)c2ccc([N+](=O)[O-])o2)cc1	13	0	0	23	-2	x	x
CCN(CC)c1ccc(C=NOCC(=O)Nc2cccc(C)c2)cc1	x	x	x	x	x	-5	x
COc1ccc(OC)c(-c2csc(NC(=O)COC(=O)C3CCC3)n2)c1	14	-2	0	7	7	4	x

From PubChem
